# Rows were chosen to be rich in hits. Some 2.3% of all compounds tested hit in one or more screens of this group.
# MC4R ag barr: agonists of human melanocortin 4 receptor (MC4R) beta-arrestin | activation, % at 8.9 µM | actives 0.98% (n = 360,000) | AID 540308 | U2OS MC4R beta-arrestin complementation, luminescence; percent of melanotan II response, DMSO zero;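 active means activation above a per-plate cutoff, the mean activation of sample wells on that plate plus 3 SD, cut at about 8% in these data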
# Target sequence (P32245 whole entry, looked up): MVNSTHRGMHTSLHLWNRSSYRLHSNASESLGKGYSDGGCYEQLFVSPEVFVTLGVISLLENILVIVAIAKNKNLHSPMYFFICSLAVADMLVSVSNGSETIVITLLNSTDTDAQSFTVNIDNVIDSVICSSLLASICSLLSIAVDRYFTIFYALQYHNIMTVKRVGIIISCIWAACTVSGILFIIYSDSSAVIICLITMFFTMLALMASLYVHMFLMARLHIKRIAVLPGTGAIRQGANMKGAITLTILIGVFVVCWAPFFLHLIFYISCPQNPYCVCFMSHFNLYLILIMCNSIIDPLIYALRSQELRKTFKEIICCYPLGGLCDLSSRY
# MC4R antag cAMP: blocks human MC4R cAMP signaling; P32245; actives 0.48% (n = 360,000); AID 540295; inhibition, % at 6.5 µM; MC4R-expressing cells, MTII-stimulated cAMP, LANCE TR-FRET;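 active means inhibition above its plate's cutoff, the mean of tested wells on that plate plus 3 SD, cut at about 29% in these data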;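 further: 0% = Melanotan II alone and 100% = Melanotan II plus saturating MCL0020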
#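 Assay system: human MC4R-expressing U2OS cells; reagent: Melanotan II stimulation of cells; dosing: 6.5 µM single dose; timing: compound 30 min, challenge 1 h, detection 1 h; signal: TR-FRET cAMP assay; replicates: one well per compound, no replicates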
# MsrA act: activates bovine MsrA enzyme | purified bovine MsrA, absorbance read-out | actives 0.3% (n = 360,000) | AID 602163 | activation, % at 10.6 µM; in the data active means activation above about 7.5%;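 further: 0% = vehicle and 100% = reference activator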
# MsrA inh: inhibits bovine methionine sulfoxide reductase A; purified bovine MsrA, absorbance read-out; inhibition, % at 15.5 µM; actives 0.75% (n = 360,000); in the data active means inhibition above about 4.5%;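 further: 0% = vehicle wells with enzyme and 100% = reference inhibitor wells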
# MsrA activ conf: confirmation of bovine methionine sulfoxide reductase A activators; AID 602270; purified bovine MsrA, absorbance read-out; activation, % at 10.6 µM; actives 12% (n = 1,000); shares compounds with MsrA act; in the data active means activation above about 4%;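 further: enzyme coupled to thioredoxin and thioredoxin reductase with NADPH; 0% = vehicle wells and 100% = reference activator wells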
# Starred values were filed as active, the others as inactive; nt = no result shown.
SMILES,MC4R ag barr,MC4R antag cAMP,MsrA act,MsrA inh,MsrA activ conf
CC1=C(C#N)C(c2ccc(O)cc2)C2=C(CC(C)(C)CC2=O)N1 (stereo unspecified),-3,-3,10*,0,-1
O=C(Nc1cccc(C(=O)O)c1)Nc1cccc2ccccc12,0,-1,8.3*,0,-1
CCn1c(=NC(=O)CSC(C)=O)sc2cc(OC)ccc21,-1,-2,-2,2,nt
CCC(=O)Nc1ccc(C(=O)Nc2cccnc2)cc1,-2,-3,15*,-1,-1
N#CC(c1ccccc1O)N1N=C(c2ccccc2)CC1c1ccccc1 (stereo unspecified),3,-2,-6,3,nt
Cc1cc(C#N)c(C)n1-c1cc(C(F)(F)F)ccc1N1CCOCC1,1,-1,8.6*,-1,0
C=CCn1c(-c2ccc(Cl)cc2)c[nH]c1=S,-1,0,-5,1,nt
COc1cccc(NC(=O)CN(C)C(=O)/C=C/c2cn(-c3ccccc3)nc2-c2ccc(C)cc2)c1,-4,15,-5,3,nt
S=C(c1ccccc1)N1CCN(c2ccccc2)CC1,0,4,-4,0,nt
Cc1nc2c3ccccc3nc(SCC(=O)N3CC(C)CC(C)C3)n2n1 (stereo unspecified),-2,-1,-6,1,nt
O=c1c2ccc([N+](=O)[O-])cc2ncn1CCOc1cccc(Br)c1,0,6,7.8*,0,-2
C[C@H](O)[C@@H]1C(=O)N2CCc3c([nH]c4ccccc34)[C@@H]2C[C@@H]1N(C)Cc1ccc(Cl)cc1,1,6,7.8*,0,-1
CCOc1ccc(NC(C(=O)Nc2cccc(C(C)=O)c2)c2ccccc2)cc1 (stereo unspecified),-1,2,9.5*,1,10*
Cc1onc(-c2ccccc2)c1C(=O)NCc1ccc2c(c1)OCO2,0,18,-1,0,nt
O=C1NCCCC1C(=O)N/N=C/c1cc([N+](=O)[O-])ccc1O (stereo unspecified),-4,13,-5,4,nt
CC1(C)NC(=O)N(c2ccccc2Cl)C1(C)NO (stereo unspecified),-1,2,11*,0,-3
CCN(CC)c1ccc(NC2=C(Cl)C(=O)c3ccccc3C2=O)cc1,-6,0,-3,nt,nt
NS(=O)(=O)c1ccc(NC(=O)COC(=O)c2ccc([N+](=O)[O-])s2)cc1,-1,24,28*,2,12*
Cc1nnc(SCC(=O)N2CCN(S(=O)(=O)c3ccccc3)CC2)n1Cc1ccccc1,-1,11,-1,1,nt
COc1cc(NC(C)=O)c2ncccc2c1Br,0,-1,-4,2,nt
COc1cccc(C2CC(=O)Nc3c2c(=O)[nH]c2ncnn32)c1 (stereo unspecified),2,9,0,0,nt
COc1ccc(-c2cc(C(=O)Nc3ccccc3SC)no2)cc1,0,0,-2,-1,nt
CCCCC(CC)CNS(=O)(=O)c1ccc2c(c1)CCN2C(=O)CCC(=O)O (stereo unspecified),3,-1,-2,0,nt
CS(=O)(=O)Nc1ccc(C(=O)NCCSCc2c(F)cccc2Cl)cc1,-1,14,8.3*,-1,1
CCn1c(C)nc2cc(C(=O)NNC(=O)Nc3ccc(Cl)c(Cl)c3)ccc21,nt,nt,nt,2,nt
SMILES,MC4R ag barr,MC4R antag cAMP,MsrA act,MsrA inh,MsrA activ conf
COc1ccc(CN(C(=O)c2ccco2)c2ccc(C)cc2)cc1OC,-1,5,7.9*,1,-2
COc1ccc2ccccc2c1/C=N/NC(=O)c1cccc(C)c1,0,3,9.4*,2,-1
Cc1ccc(NC(=O)COC(=O)c2ccc3c(c2)OCCO3)cc1,-3,18,0,0,nt
CN(C)C(CNC(=S)Nc1ccccc1Cl)c1cccnc1 (stereo unspecified),-1,5,7.9*,-1,-1
Cn1cc(/C=C/C(=O)c2ccccc2)c2ccccc21,0,-3,9.1*,1,-3
OC(CNCCc1ccccc1)COc1ccc(OCC(O)CNCCc2ccccc2)cc1 (stereo unspecified),-1,-5,-4,1,nt
N#C/C(=C/c1ccc(-c2ccc([N+](=O)[O-])cc2)o1)C(=O)Nc1nc(-c2cccs2)cs1,-1,7,-8,1,nt
Cc1cc(-c2ccccc2)cc(=O)[nH]1,1,1,13*,1,-2
Nn1cnnc1N/N=C\c1ccc(-c2ccccc2[N+](=O)[O-])o1,-2,-8,20*,0,-1
Cc1cc(-c2ccc(Cl)cc2)n2nc(N)nc2n1,-1,-5,-10,1,nt
CN1CCN(S(=O)(=O)c2cccc(C(=O)N(Cc3nnc(-c4ccccc4Cl)o3)C3CC3)c2)CC1,-3,6,7.8*,0,0
O=C(CSc1ccc(-c2nc3ccccc3[nH]2)cn1)Nc1ccc(S(=O)(=O)N2CCCC2)cc1,1,4,-4,3,nt
CC(=O)Nc1cc(-c2cccc(NS(C)(=O)=O)c2)cn2c(-c3cccc(C(C)=O)c3)cnc12,2,17,-1,-1,nt
Cc1nnc(N/N=C/c2cccc(C(F)(F)F)c2)n1N,0,7,13*,-1,1
CCOc1cc(/C=N/Nc2nnc(C)n2N)ccc1OC(C)=O,-1,1,27*,0,1
CN(CC(=O)Nc1ccccc1Br)C(=O)CCc1nc2ccccc2c(=O)[nH]1,0,2,-1,0,nt
OCCNCCSc1ccc(Cl)cc1,0,10,9.3*,-1,0
CCC(=O)N1Cc2cc(C(=O)NCC(F)(F)F)nc(-c3cccc(-c4cncnc4)c3)c2[C@@H]1CCO,nt,nt,8.2*,-2,-5
Cc1cc(C)c(S(=O)(=O)/N=C2\C=C(NS(=O)(=O)c3ccccc3)C(=O)c3ccccc32)c(C)c1,1,2,1,0,nt
C=CCn1c(N)c(C(=O)NCc2cccnc2)sc1=S,-2,2,8.8*,4,0
COc1ccc(CNC(=O)N2CCN(c3cccc(Cl)c3)CC2)cc1OC,-2,-7,-4,-1,nt
CN(C)CCNC(=O)c1cccc(-c2cnc3c(NC=O)cc(-c4ccc(S(C)(=O)=O)cc4)cn23)c1,3,-10,8.0*,1,0
CC(C)C[C@@H]1O[C@H](CCc2ccccc2)Cc2[nH]c(=S)[nH]c(=O)c21,nt,nt,10*,-1,-1
CCOc1ccc(CCN2C(=O)C(=O)N([C@@H](CC(C)C)CN3CCC[C@H]3CN3C(=O)C(=O)NC[C@@H]3CC(C)C)C[C@@H]2Cc2ccccc2)cc1,nt,nt,-6,1,nt
Cc1ccc(O)c(NC(=O)CCCC(=O)O)c1,-2,6,-3,-1,nt
Cc1ccc(-c2nnc(SCC(=O)CC(=O)Nc3ccccc3)n2-c2ccccc2)cc1,-3,7,-2,1,nt
Cc1ccc(Cc2c(-c3ccc(Cl)cc3)nc3ccc(Cl)cn23)cc1,-1,-14,-1,0,nt
O=C(COc1ccc(Cl)cc1Cl)Nc1ccc(Cl)cn1,8,4,-2,0,nt
O=C(O)c1ccc(S(=O)(=O)NN=Cc2c[nH]c3ccccc23)cc1,0,1,-16,2,nt

# Screens from PubChem BioAssay.
